Bioassay records (PubChem BioAssay)
MEKK2 mut-MEK5 = signal of MEK5 binding to mutant human MEKK2 PB1 domain. 290,000 tested, 0.35% active. percent response, % at 10 µM. bead flow cytometry, Alexa488-MEK5 binding to MEKK2 mutant. AID 1530; in the data active = percent response above about 24%, passing the limit was not always enough
MEKK2 WT-MEK5 = raises or lowers MEK5 binding to wildtype human MEKK2 PB1 domain. Q9Y2U5. bead flow cytometry, Alexa488-MEK5 binding to MEKK2 WT; actives lie on both sides. binding response (% of control), % at 10 µM. 290,000 tested, 1.1% active. AID 1531; in the data active = binding response below about 67% or above about 130%
MEKK3 PB1 HTS = modulators (inhibitors or enhancers) of MEK5 binding to human MEKK3 PB1 domain; bead-based flow cytometry, Alexa488-MEK5 binding to MEKK3; actives lie on both sides; 0 = blocked by unlabeled MEK5, 100 = vehicle; binding response (% of control), % at 10 µM; 290,000 tested, 1.4% active; AID 1529;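 active = binding response more than 3 SD above or below the average of its plate-row segment, actives on both sides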;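 also: Alexa488 bead fluorescence after subtracting the streptavidin-only scavenger bead signal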
Target sequence (Q99759 whole entry, looked up, the tested form may be a part): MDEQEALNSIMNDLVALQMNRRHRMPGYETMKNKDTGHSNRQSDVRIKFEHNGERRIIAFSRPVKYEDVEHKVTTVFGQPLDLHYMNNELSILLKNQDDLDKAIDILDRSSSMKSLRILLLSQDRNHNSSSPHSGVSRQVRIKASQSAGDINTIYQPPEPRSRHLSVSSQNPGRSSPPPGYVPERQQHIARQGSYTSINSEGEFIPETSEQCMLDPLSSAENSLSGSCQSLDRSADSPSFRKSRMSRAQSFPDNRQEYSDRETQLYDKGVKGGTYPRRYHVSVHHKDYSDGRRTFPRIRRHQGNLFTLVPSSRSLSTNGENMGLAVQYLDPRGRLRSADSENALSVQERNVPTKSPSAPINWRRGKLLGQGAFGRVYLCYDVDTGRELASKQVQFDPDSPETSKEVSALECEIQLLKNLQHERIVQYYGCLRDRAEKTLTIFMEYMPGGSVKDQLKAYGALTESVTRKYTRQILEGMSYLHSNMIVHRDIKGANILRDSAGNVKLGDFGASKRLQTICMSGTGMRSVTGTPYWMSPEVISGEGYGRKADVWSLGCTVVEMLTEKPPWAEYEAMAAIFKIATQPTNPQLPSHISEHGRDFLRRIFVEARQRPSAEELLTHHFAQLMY
T cruzi inh = blocks replication of Trypanosoma cruzi | T. cruzi beta-gal in NIH3T3, luminescence, 90 h | inhibition, % (no concentration beside the values) | 300,000 tested, 1.4% active;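 active = mean inhibition across valid replicates above about 55%, limit read from the data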;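 also: signal also drops with host cell toxicity which is not excluded here; 0% = plate median of DMSO wells and 100% = zero luminescence signal; higher percent means less beta-gal luminescence so fewer parasites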
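compound dosing = single 50 nL compound addition per well in DMSO | material = NIH/3T3 host cells with β-galactosidase reporter T. cruzi | input = 5,000 host fibroblasts per well | timing = ≥90 h infection period, 3 h prior cell attachment | read-out basis = percent inhibition of parasite-derived β-gal signal | detection = GalScreen β-gal luminescence, detergent lysis, 60 min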
HCV NS3 hel inh = inhibitors of Hepatitis C virus NS3 helicase | NS3 helicase DNA unwinding, Cy5 molecular beacon fluorescence | inhibition, % at 10.9 µM | 290,000 tested, 0.56% active;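 active = inhibition above the mean of all tested compounds plus 3 SD, set per campaign, cut at about 35% in these data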;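 also: 0% = DMSO wells and 100% = thioflavine S control wells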
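Control set: DMSO versus 110 µM thioflavine S; Material: NS3 helicase fragment of HCV; Measured by: Cy5 fluorescence at 0 and 60 min, beacon hairpin quenching; Read-out basis: percent inhibition from t60/t0 fluorescence ratio; Times: reaction time 60 min, 25 °C; Repeats: single replicate; Compound dosing: single dose, 10.9 µM nominal final, DMSO 0.8% final.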
DNA FID counter = displaces DNA intercalator in HCV helicase counter-screen; inhibition, % at 7.9 µM; DNA fluorescent intercalator displacement, fluorescence; AID 1845; 290,000 tested, 0.17% active; in the data active = inhibition above about 37%;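 also: 0% = vehicle and 100% = reference compound; higher means more ethidium bromide displaced from hairpin DNA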
MEKK2wt confirm = raises or lowers MEK5 binding to wildtype human MEKK2, retest | binding response (% of control), % at 10 µM | 5,900 tested, 2.4% active | shares compounds with MEKK3 PB1 HTS | bead flow cytometry, Alexa488-MEK5 binding to MEKK2 WT; actives lie on both sides; in the data active = binding response below about 16% or above about 210%; inactive = in between
MEKK2mut confirm = signal of MEK5 binding to mutant human MEKK2, retest; shares compounds with MEKK3 PB1 HTS; bead flow cytometry, Alexa488-MEK5 binding to MEKK2 mutant; percent response, % at 10 µM; 5,900 tested, 2% active; in the data active = percent response mostly above about 71%, no sharp cut-off; inactive = mostly below about 38%;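 also: higher means compound restores mutant binding toward wildtype level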
MEKK3 confirm = confirmation of inhibitors of MEK5 binding to human MEKK3; shares compounds with MEKK3 PB1 HTS; bead flow cytometry, Alexa488-MEK5 binding to MEKK3; active compounds read low; binding response (% of control), % at 10 µM; 5,900 tested, 1.8% active; AID 1894;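 active = binding response below 72% of control, or above a set upper limit, though filed actives all read lower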;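 also: 100% = DMSO only wells and 0% = binding blocked by excess unlabeled MEK5; lower values mean stronger disruption of MEK5 binding to MEKK3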
Starred values were filed as active, the others as inactive; . = no result shown; ! = a repeat was not active; [ ] = remark or other dose. Only some compounds are listed: those with a hit (about 4.1% of all), similar ones and a draw of the others.

SMILES	MEKK2 mut-MEK5	MEKK2 WT-MEK5	MEKK3 PB1 HTS	T cruzi inh	HCV NS3 hel inh	DNA FID counter	MEKK2wt confirm	MEKK2mut confirm	MEKK3 confirm
CCC(C(=O)NCC1CCCO1)n1nc(C)c2sc3ccccc3c2c1=O (stereo not drawn)	2	97	98	11	-2	-38	.	.	.
O=C(NCC1CCCCC1)C1(CC2CC(c3cccc(Br)c3)=NO2)CCNCC1 (stereo not drawn)	15	145*	101	7	-83	23	125	16	101
COc1ccc(CS(=O)(=O)c2nc(C)cc(C)c2S(C)(=O)=O)cc1	-11	91	95	-21	-2	-10	.	.	.
COc1cc(/C=N\NC(=O)CNC(=O)C2COc3ccccc3O2)ccc1O (stereo not drawn)	29	170*	134*	4	5	-5	95	-2	97
CC(=O)/C=C\c1ccccc1OC(=O)c1cc2ccccc2oc1=O	2	100	98	-18	0	-13	.	.	.
COc1cc(C(=O)NNC(=O)c2cccn2C)cc(OC)c1OC	.	.	.	-9	.	.	.	.	.
CC12CCC(C(=O)N(CC(O)CN3CCCCCC3)C1=O)C2(C)C (stereo not drawn)	0	107	145*	2	1	-2	94	-5	97
Brc1ccc(N=C/C=C/C=C/Nc2ccc(Br)cc2)cc1	140*	38*	46*[inhibitor]	.	3	8	48	-30	64*
CC(C)CC(=O)/C(=C/c1ccc(N(C)C)cc1)n1cncn1	-9	37*[inhibitor]	69*[inhibitor]	-12	-2	-16	104	0	102
COc1ccc(NC(=O)CC2C(=O)N(Cc3ccccc3)C(=S)N2CCN2CCOCC2)cc1 (stereo not drawn)	0	98	94	7	-17	-7	.	.	.
Cn1c(Cl)c(/C=N/OC(=O)c2ccccc2Cl)c2ccccc21	1	94	99	-5	-1	-1	.	.	.
Oc1c(C=Nc2cccc3cccnc23)sc2ccccc12	-14	50*[inhibitor]	82	55*	7	-8	62	-24	89
Cc1ccc(C)c(OCc2cc(C(=O)N(C)Cc3nccs3)no2)c1	11	107	106	0	-1	-48	.	.	.
CCOc1ccc(NC(=O)CN2CCC(n3cnc4cc(F)ccc43)CC2)cc1	-4	102	101	39	-15	-8	.	.	.
CC(Sc1nnc(-c2ccc(OC(F)F)cc2)n1N)C(=O)NCC1CCCO1 (stereo not drawn)	.	.	.	-8	.	.	.	.	.
c1ccc2c(c1)CCN(c1nc(CN3CCOCC3)nc3sc4c(c13)CCCC4)C2	3	107	135*	37	-31	-13	110	3	104
Cc1ccc(Nc2nc(N)c3ccccc3n2)cc1C	17	138*	107	37	-28	19	138	22	107
COCCn1c(=O)[nH]c2cc(C(=O)NCCc3ccc(S(N)(=O)=O)cc3)ccc2c1=O	4	118	135*	5	-13	-6	100	-5	103
Cc1ccc(C(=O)NCCN2C3=NC[C@H](Cc4ccc(O)cc4)N3C[C@H]2Cc2ccc(O)cc2)cc1Br	13	143*	106	-8	.	.	134	15	100
CCc1ccc(C(=O)COC(=O)c2cccnc2Cl)cc1	-16	74	72*[inhibitor]	-12	-7	-17	100	-3	103
CC1(C)CC(NC(=O)Cc2ccccc2[N+](=O)[O-])CC(C)(C)N1	1	108	142*	-3	3	7	102	7	100
O=C(NCCc1c[nH]c2ccccc12)C(=O)NCC(c1ccco1)N1CCN(c2ccc(F)cc2)CC1 (stereo not drawn)	0	107	129*	1	0	-4	96	-6	102
CN(C)CCNc1ncnc2c1sc1nc(N3CCOCC3)c3c(c12)CC(C)(C)SC3	14	141*	105	54	-84	17	141	20	107
O=[N+]([O-])c1cccc(S(=O)(=O)N2CCCC2)c1	90*	.	15*[inhibitor]	-15	-7	2	95	-2	95
CCCC(=O)N1CCN(c2ccc(NC(=O)c3ccc([N+](=O)[O-])o3)cc2)CC1	-17	77	81	38	-1	-4	.	.	.
SMILES	MEKK2 mut-MEK5	MEKK2 WT-MEK5	MEKK3 PB1 HTS	T cruzi inh	HCV NS3 hel inh	DNA FID counter	MEKK2wt confirm	MEKK2mut confirm	MEKK3 confirm
COc1ccccc1NC(C)=[N+](C)CCNS(=O)(=O)c1ccc(Cl)cc1	2	102	101	11	2	15	.	.	.
Cc1ccccc1OCc1nc2ccccc2c(=O)n1/N=C/c1c[nH]c2ccccc12	-1	100	97	43	10	-3	.	.	.
Cc1ccc(-c2nc3ccccc3n3c(C)nnc23)cc1	1	97	101	.	-5	0	.	.	.
C=CCN1C(=O)/C(=C\C=C2\N(C)c3ccccc3C2(C)C)SC1=S	7	.	75*[inhibitor]	52	1	-6	46	-29	75
Cc1sc(NC(=O)c2ccco2)c(C(c2cccnc2)N2CCCC2)c1C (stereo not drawn)	4	108	108	50	2	-11	.	.	.
C/C(=N\NC(=O)c1cc(O)cc(O)c1)c1ccc(NC(=O)Cc2ccccc2)cc1	-7	68*[inhibitor]	71*[inhibitor]	6	9	-7	63	-17	70*
Cc1cc(Cl)c(OCCOCCN2CCCCC2)c(Br)c1	-1	106	108	31	-1	3	.	.	.
O=C(O)c1cccc(N/N=C/c2ccc(F)c(F)c2)c1	-7	75	72	8	7	-13	.	.	.
c1ccc2[nH]c(-c3ccncc3)nc2c1	-13	46*![inhibitor]	42*![inhibitor]	1	1	-2	106	12	108
OCCNc1nnc(-c2ccccc2)c(-c2ccccc2)n1	.	.	.	-7	.	.	.	.	.
CC(C)C[C@H](N)c1cn([C@@H](Cc2cc3ccccc3[nH]2)C(=O)N2CCNCC2)nn1	32	147*	106	-18	-22	21	136	53	106
